Measurements pooled from the literature.
Target: Serine/threonine-protein kinase Nek6 (NEK6, Homo sapiens, UniProt Q9HC98)

| Structure (SMILES) | read-out | mode | method | concentration | endpoint | result |
| --- | --- | --- | --- | --- | --- | --- |
| COc1cc(/C=C/C(=O)CC(=O)/C=C/c2ccc(O)c(OC)c2)ccc1O | enzyme activity | inhibitor |  | 1 µM | activity vs control | 97% |
| Cc1cc(-n2nc(Cc3cc(F)cc(C(F)(F)F)c3)nc2C)ccc1C(N)=O | cell-free assay |  | competition with immobilised ligand | 1 µM | remaining binding | 95% |
| COc1cc2ncnc(Nc3ccc(Oc4ccccc4)c(C)c3C)c2cc1OC | enzyme activity | inhibitor |  | 1 µM | inhibition | 8% |
| CNC(=O)c1cc(Oc2ccc(NC(=O)Nc3ccc(Cl)c(C(F)(F)F)c3)cc2)ccn1 | enzyme activity | inhibitor |  | 0.3 µM | inhibition | -13% |
| Nc1ncnc2occ(-c3ccc(NC(=O)Nc4cc(C(F)(F)F)ccc4F)cc3)c12 | cell-free assay | inhibitor |  | 20 µM | remaining signal | 0.15% |
| C[C@H](NC(=O)c1cnc2n1[C@](C)(Cc1ccc(C#N)cc1)C(=O)N2c1cc(Cl)c(F)c(Cl)c1)C(=O)NC1(c2ccccn2)CC1 | cell-free assay |  | competition with immobilised ligand | 1 µM | remaining binding | 100% |
| FC(F)(F)Oc1cccc(-c2cnc3ccc(-c4ccncc4)nn23)c1 | enzyme activity | inhibitor | radiometric | 5 µM | activity vs control | 93% |
| CO[C@@H](C)c1c(Nc2ccc([C@H](N(C)C(=O)C3CCS(=O)(=O)CC3)C(F)(F)F)cc2)cnc2cc(Cl)nn12 | cell-free assay |  | competition with immobilised ligand | 1 µM | remaining binding | 97% |
| CC/C(=N\NC(=O)NCc1cccc(O)c1)c1ccc(O)c(C)c1O | enzyme activity | inhibitor |  | 0.1 µM | inhibition | 0.2% |
| Cc1cc(NC(=O)c2cccc3cc(-c4cccc5[nH]nc(N)c45)ccc23)ccc1F | enzyme activity | inhibitor |  | 0.1 µM | activity vs control | 99% |
| O=C1NC(=O)c2cc(Nc3ccc(F)cc3)c(Nc3ccc(F)cc3)cc21 | cell-free assay |  |  | 0.5 µM | remaining signal | 109% |
| CCN(CC)CCNC(=O)c1c(C)[nH]c(/C=C2\C(=O)Nc3ccc(F)cc32)c1C | enzyme activity | inhibitor |  | 0.3 µM | inhibition | -14% |
| CC(C)CC(=O)N1CCc2nc(-c3ccc(Br)cc3)nc(N(C)Cc3ccccc3)c2C1 | cell-free assay |  | competition with immobilised ligand | 0.1 µM | remaining binding | 100% |
| O=C1Nc2ccc(Cl)cc2C1=Cc1cc(Cl)c(O)c(Cl)c1 | cell-free assay |  |  | 0.5 µM | remaining signal | 104% |
